GRIN3A LBD mod: modulators (binders) of human NR3A ligand-binding domain. NR3A LBD differential scanning fluorimetry, Tm shift; 0% = protein alone, 100% = glycine-bound protein. Tm shift relative to glycine control, % at 25 µM. 340,000 compounds, 2.5% hits. AID 1259313;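 active = melting temperature shift of at least 10% of the positive control shift, at one fixed dose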
XBP1 UPR activ: adaptive UPR (XBP1) activation; 330,000 compounds, 0.33% hits; activation, % at 20 µM; CHO-XBP1 luciferase reporter, IRE1-XBP1 UPR activation, luminescence; percent of tunicamycin response, DMSO as zero;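 active = versus positive control, 20 µM dose yields 30% or more activation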
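Material: CHO cell line with stable XBP1 luciferase reporter; buffer or medium: F12 medium containing 10% fetal bovine serum; compound: single point, 20 µM final compound, 1% DMSO; incubation: 6 h treatment, 37 °C; measured by: glow luminescence from Steady-Glo reagent; evaluation: activation, % of tunicamycin; control set: tunicamycin high, DMSO low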
aDG glyco up: increases alpha dystroglycan glycosylation | Pro5-aDG cells, alpha-DG glycosylation AlphaScreen (IIH6); 0% Pro5, 100% B10-LARGE cell signal | activation, % at 10 µM | 360,000 compounds, 0.22% hits | AID 624168;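 active = activation of at least 8% versus controls, or a plate z-score of at least 8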;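 note: Pro5 are CHO cells carrying HIG-tagged alpha-DG that lacks glycosylation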
CHOP UPR activ: apoptotic UPR (CHOP) activation; CHO-CHOP luciferase reporter, luminescence; percent of tunicamycin response over DMSO baseline; activation, % at 10 µM; 330,000 compounds, 0.34% hits; AID 449763;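 active = at 10 µM dose, activation of 40% or more, normalized to positive control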
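Evaluation: % reporter activation, DMSO baseline versus tunicamycin full activation; System: CHO-CHOP luciferase reporter cell line; Input: 500 cells/well; Incubation: 6 h compound treatment, 37 °C; Measured by: Steady-Glo luciferase luminescence; Dosing: one dose, 10 µM in 0.5% DMSO; Buffer or medium: F12 medium, 10% FBS; Benchmarks: positive tunicamycin 10 µg/mL, negative DMSO alone.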
CHOP inhibitor: blocks CHOP induction under ER stress; CHO-K1 CHOP-promoter luciferase, tunicamycin-induced, 15-18 h; inhibition, % at 10 µM; 220,000 compounds, 3.8% hits;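 active = compounds that reduced the stress-induced luciferase reporter signal by more than about 70% of percent inhibition, limit read from the data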
MPTP inh: inhibitors of mitochondrial permeability transition pore; isolated mouse mitochondria, Ca2+ swelling absorbance, 30 min; 360,000 compounds, 1.4% hits; AID 602449; inhibition, % at 10 µM;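 active = inhibition of 50% or more, scaled per plate between neutral and stimulator controls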
Rh123 counter: mitochondrial membrane potential, counter-screen | shares compounds with MPTP inh | AID 624504 | inhibition, % at 10 µM | 5,000 compounds, 78% hits | isolated mitochondria, Rhodamine 123 fluorescence; in the data active = inhibition above about 22%
MPTP swell DR: dose response confirmation of mitochondrial permeability transition pore inhibitors | IC50, µM | shares compounds with MPTP inh | isolated mitochondria swelling, absorbance | 780 compounds, 58% hits | AID 651561; in the data active = IC50 below about 20 µM
MPTP counter DR: active in counter-screen for permeability transition pore inhibitors; shares compounds with MPTP inh; isolated mitochondria counterscreen, fluorescence read-out; IC50, µM; 780 compounds, 49% hits; AID 651564; in the data active = IC50 below about 80 µM
Numbers stand for hits; 0 = inactive; - = no result given; + = active, no number. In the library only some 5.6% were active in any assay of this set; here they are far more common.

SMILES	GRIN3A LBD mod	XBP1 UPR activ	aDG glyco up	CHOP UPR activ	CHOP inhibitor	MPTP inh	Rh123 counter	others
CN(C)C(CNC(=O)c1cc(S(=O)(=O)N(C)Cc2ccccc2)ccc1Cl)c1ccco1 (stereo unspecified)	0	0	0	0	-	68	70
C[C@H]1CN([C@@H](C)CO)S(=O)(=O)c2ccc(Br)cc2O[C@@H]1CN(C)C(=O)C1CCOCC1	-	-	0	-	-	0	-
CCC(C)NS(=O)(=O)c1ccc(S(=O)(=O)N2CCCC3(CCCCC3)C2)cc1 (stereo unspecified)	0	0	0	0	0	88	100
CCN(c1ccccc1)S(=O)(=O)c1cc(C(=O)Nc2ccc(F)c(F)c2)ccc1F	10	0	0	0	71	91	81
Cc1ccc(C(=O)N(c2ccccn2)C(C)c2ccco2)cc1 (stereo unspecified)	0	0	0	0	0	0	-
Cc1cc(NC(=O)CSc2nc(-c3ccco3)cc(C(F)(F)F)n2)no1	0	0	0	0	-	0	-
O=C(O)c1ncc(Cl)c(Cl)c1Cl	0	0	0	0	0	0	-
N#CC(C#N)=NNc1ccc(S(=O)(=O)N2CCCCC2)cc1	12.0	0	0	0	0	89.1	91.5
CN1CCN(c2ccc(-c3cccc(NC(=O)COc4ccc(Cl)cc4Cl)c3)nn2)CC1	-	0	5.2	0	-	74.4	0	MPTP swell DR=18.9;MPTP counter DR=0
NC(=O)C1=CC2C3C=CC2(O)C(=O)OC3O1 (stereo unspecified)	0	-	0	-	-	0	-
CNC(=O)c1ccc(NC(=O)c2ccccc2OCc2c(C)noc2C)cc1	-	-	0	-	-	0	-
CC(C)(C)C(=O)Cn1ncc(N2CCOCC2)c(Cl)c1=O	0	0	0	0	-	0	-
CC[C@]12c3[nH]c4ccc(Cl)cc4c3CCN1C(=O)[C@@H](CC(=O)NCc1ccc(OC)c(OC)c1)C[C@@H]2C(=O)N1CCN(C(=O)c2ccco2)CC1	0	0	0	0	-	0	-
CC(C)C(=O)NC(c1ccc([N+](=O)[O-])cc1)c1c(O)ccc2ccccc12 (stereo unspecified)	0	0	0	0	0	87	77
CCCCc1c(-c2ccccc2OC)ncn1Cc1ccc(-c2ccccc2)cc1	-	-	0	-	-	78	116
COc1ccc(C2(c3ccc(OC)cc3)NC(=O)N(CC(=O)N3CCOCC3)C2=O)cc1	0	0	0	0	-	0	-
CC1(c2ccc3ccccc3c2)NC(=O)N(CC(=O)N2CCN(Cc3ccc(C#N)cc3)CC2)C1=O (stereo unspecified)	0	0	0	0	-	57	65
CC1CCCCC1NC(=S)Nc1ccc(SC(F)F)cc1 (stereo unspecified)	0	0	0	0	0	66	91
CN(Cc1ccc(Br)cc1)C(=O)CCN1C(=O)c2cccc([N+](=O)[O-])c2C1=O	0	0	0	0	-	0	-
O=C(CS(=O)(=O)Cc1ccccc1)c1ccccc1	-	-	0	-	-	0	-
Cc1ccccc1NC(=O)CSc1nnc(C2CC2)n1CC1CCCO1 (stereo unspecified)	0	0	0	0	-	0	-
CC(=O)c1cccc(NC(=S)NC2CCCCCCC2)c1	0	0	0	0	-	50	99
c1csc(CCNc2ncnc3sc4c(c23)CCC4)c1	0	0	0	0	-	102	102
CC1=CN2C(=N)/C(=C/c3ccc(Sc4ccc(Cl)cc4)o3)C(=O)N=C2S1	0	0	0	0	77	58	41
O=S(=O)(Nc1ccccc1N1CCOCC1)c1ccc(Cl)cc1	0	0	0	0	-	0	-
SMILES	GRIN3A LBD mod	XBP1 UPR activ	aDG glyco up	CHOP UPR activ	CHOP inhibitor	MPTP inh	Rh123 counter	others
O=C1OC(c2ccc(O)cc2)(c2ccc(O)cc2)c2ccccc21	0	0	0	0	0	0	-
CCCCOC(=O)c1ccc(NC(=O)c2c(N)n(C)c(=O)[nH]c2=O)cc1	0	0	-	0	-	-	-
CCC1(C2=CCCCC2)C(=O)NC(=S)N=C1N (stereo unspecified)	0	-	0	-	-	0	-
Cc1cc(C(=O)CSc2nc3ccc(Cl)cc3[nH]2)c(C)n1Cc1ccco1	0	0	0	0	-	51	53
O=C(CN1CCc2ccccc21)NC(=O)NCc1ccccc1	0	0	0	0	0	0	-
COc1ccc(NC(=O)CNC(=O)Cn2c(C)cc3ccccc3c2=O)cc1OC	0	0	0	0	0	70	24
Cc1ccc(NC(=S)NC(C)CCc2ccccc2)cc1C (stereo unspecified)	0	0	0	0	0	86	97
NC(c1ccncc1)c1ccc(Cl)cc1 (stereo unspecified)	-	-	0	-	-	0	-
COc1ccc(NC(=O)Cc2cccc(F)c2)cc1S(=O)(=O)Nc1ccccc1Cl	0	0	0	0	0	52	70
CN1CCC(N(C)S(=O)(=O)c2ccc(NC(=O)COc3ccc(F)cc3Cl)cc2)CC1	0	0	0	0	-	0	-
COc1ccc(CCNC(=O)C2CCCN(Cc3nc(-c4ccccc4C)oc3C)C2)cc1OC (stereo unspecified)	0	0	0	0	0	59	0	MPTP swell DR=18;MPTP counter DR=35
Cc1ccc(/C=N\NC(=O)c2ccc(Cn3cc(Br)c([N+](=O)[O-])n3)o2)o1	0	0	0	0	0	0	-
CCCNC(=O)c1ccc2c(=O)c(O)c(-c3ccsc3)[nH]c2c1	0	0	0	0	0	0	-
COc1cc(CNCCO)cc(Cl)c1OCc1ccccc1Cl	0	0	0	0	0	80	0	MPTP swell DR=5.5;MPTP counter DR=0
CCc1ccc(O)c(CNCCNCc2cc(CC)ccc2O)c1	0	0	0	0	-	95.4	0
O=C1CCCN2N=C(SCC(=O)Nc3cccc(F)c3)SC2=N1	0	0	0	0	-	50	0	MPTP swell DR=0;MPTP counter DR=38
Cc1cccc2sc(NNC(=O)c3cc(-c4cccs4)nc4ccccc34)nc12	0	0	0	0	0	68	87
O=C(CSc1ccccc1F)NC(=O)NC1CCCC1	-	-	0	-	-	0	-
CCCCCCOc1ccc(/C(C)=N/NC2=NCCN2)cc1	0	0	0	0	-	94	0
COc1ccc(NS(=O)(=O)c2ccc(N3CCOCC3)c(N)c2)cc1	0	0	0	0	-	86	96
CCOC(=O)c1nc(C)nc(Sc2n[nH]c(-c3cc(C(F)(F)F)cc(C(F)(F)F)c3)n2)c1C	13	0	0	0	72	65	72
Cc1cc(Nc2cccc(F)c2)nc(-c2ccccc2O)n1	30	0	0	0	0	59	51
Cc1ccccc1CNC(=O)C(C)Sc1ccccc1 (stereo unspecified)	-	-	0	-	-	0	-
O=C(NNC(=S)NC1CCCCC1)c1sc2ccccc2c1Cl	0	0	0	0	0	88	79
Cc1cc(C)n(Cc2cccc(C(=O)N/N=C/c3ccncc3)c2)n1	0	0	0	0	-	0	-
C[C@H](O)[C@@H]1CN2CCc3c([nH]c4ccccc34)[C@@H]2C[C@@H]1N(C)C(=O)NC1CCCCC1	-	-	0	-	-	0	-
